# Bioassay records from PubChem.
# APJ agonist = agonists of human apelin receptor APJ, primary screen, CHO-K1 cells, PathHunter beta-arrestin, luminescence; P35414; 330,000 compounds, 0.11% hits; activation, % at 20 µM; AID 2520, 2010; 0% DMSO wells, 100% apelin;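 active = activation more than six SD over the plate average, tested at 20 µM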;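 also: 0% = DMSO alone and 100% = apelin-13 at 10 nM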
#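 Test system: CHO-K1 APJ beta-arrestin complementation cell line. Amount: cell density 1000 per well. Controls: DMSO negative, 10 nM Apelin-13 positive. Signal: luminescent beta-gal fragment complementation, chemiluminescent substrate. Read-out basis: agonist-driven arrestin binding to APJ. Timing: compound stimulation 90 min at 25 °C, detection 60 min.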
# EBI2 antag = EBI2 receptor antagonists, beta-arrestin recruitment, primary screen, cell-based, luminescence, 7a,25-OHC stimulation, uHTS | G-protein coupled receptor 183 (Homo sapiens), P32249 | 7a,25-OHC stimulated | inhibition, % at 5 µM | 360,000 compounds, 0.81% hits | AID 651636, 2012; in the data active = inhibition above about 38%;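 also: enzyme fragment complementation signal reports receptor beta-arrestin coupling in cells; 0% = agonist plus DMSO wells and 100% = wells without agonist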
# CXCR6 block = CXCR6 receptor inhibitors, primary screen, cell-based, beta-arrestin, luminescence, CHO-K1 PathHunter, 1536-well. C-X-C chemokine receptor type 6 (Homo sapiens), O00574. inhibition, % at 20 µM. 360,000 compounds, 0.36% hits. AID 602244, 2012; in the data active = inhibition above about 34%, passing the limit was not always enough;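 also: antagonist mode with CXCL16 agonist at 10 nM final; 0% = 10 nM CXCL16 with DMSO and 100% = unstimulated wells without agonist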
# Target sequence (O00574 whole entry, looked up): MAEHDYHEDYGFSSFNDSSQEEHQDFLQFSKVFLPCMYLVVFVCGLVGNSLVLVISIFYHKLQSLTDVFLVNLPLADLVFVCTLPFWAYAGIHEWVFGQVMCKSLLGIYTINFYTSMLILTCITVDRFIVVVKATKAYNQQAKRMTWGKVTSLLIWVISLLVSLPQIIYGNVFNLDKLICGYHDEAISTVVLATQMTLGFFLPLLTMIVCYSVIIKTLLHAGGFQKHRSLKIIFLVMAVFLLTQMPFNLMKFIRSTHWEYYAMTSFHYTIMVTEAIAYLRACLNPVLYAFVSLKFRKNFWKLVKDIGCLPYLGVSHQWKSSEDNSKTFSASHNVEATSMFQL
# APJ antag = antagonists of human apelin receptor APJ, primary screen, CHO-K1 cells, beta-arrestin complementation, luminescence; inhibition, % at 20 µM; P35414; 330,000 compounds, 0.32% hits; AID 2521, 2010;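 active = inhibition above about 40% at 20 µM, limit read from the data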;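 also: cells challenged with 10 nM apelin-13 agonist together with compound; plate controls were apelin-13 plus DMSO wells for no effect and DMSO wells lacking apelin-13 for full effect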
# CCR6 antag = CCR6 receptor antagonists, primary screen, cell-based, CHO-K1, luminescence, beta-arrestin, uHTS. C-C chemokine receptor type 6 (Homo sapiens), P51684. CHO-K1 CCR6 PathHunter beta-arrestin, CCL20-stimulated. inhibition, % at 20 µM. 340,000 compounds, 0.49% hits. AID 493098, 2011;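 active = compounds whose inhibition of the agonist-driven luminescence signal at 20 µM reaches about 50%, limit read from the data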;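 also: cells stimulated with CCL20 at 14 nM final; plate controls were DMSO with CCL20 for no effect and DMSO without agonist for full effect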
# EBI2 conf = EBI2 antagonist hit retest, beta-arrestin, confirmation, cell-based, single concentration, luminescence, 7a,25-OHC stimulation; shares compounds with EBI2 antag; 7a,25-OHC antagonism; inhibition, % at 5 µM; 2,400 compounds, 29% hits; AID 651997, 2013;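 active = inhibition of at least 50%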
# EBI2 ag = EBI2 agonist activity of antagonist hits, confirmation, counter-screen for EBI2 antagonist project, cell-based, single concentration, agonist mode, luminescence | shares compounds with EBI2 antag | EBI2-expressing cells, 60 min; 0% vehicle, 100% 7α,25-dihydroxycholesterol control | activation, % at 5 µM | 2,400 tested, under 10 active;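 active = activation of at least 50%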
# bGal counter = E. coli beta-galactosidase enzyme inhibition, confirmation, counter-screen for EBI2 antagonist project, biochemical, luminescence, single concentration. shares compounds with EBI2 antag. AID 652176, 2013. 2,400 compounds, 1% hits. inhibition, % at 5 µM. purified beta-galactosidase, luminescent Galacton Star, 15 min;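 active = replicate-average signal at least 3 plate SD below neutral wells, shown as high inhibition, flagging enzyme-inhibiting false positives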;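 also: 0% = DMSO wells with enzyme and 100% = wells lacking enzyme; higher means stronger loss of beta-gal luminescence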
# An asterisk follows results filed as active; / = no result given. This is a sample that favours compounds with a hit; in the whole collection about 1.5% have one here.
SMILES,APJ agonist,EBI2 antag,CXCR6 block,APJ antag,CCR6 antag,EBI2 conf,EBI2 ag,bGal counter
Cc1ccc(OCC(=O)N2CCN(C(=O)c3ccco3)CC2)cc1,-4.3,52.2*,4.4,-14.4,10.1,23.2,3.0,7.0
CC1C(=O)N(Cc2cn(CCC3OCCO3)nn2)CCS(=O)(=O)N1Cc1ccc(-c2ccc(Cl)cc2)cc1 (stereo unspecified),/,11.7,-4.2,/,/,/,/,/
Cc1cc(NCc2ccccc2)nc2ccccc12,-1.1,2.7,-5.9,14.4,8.1,/,/,/
CCOc1ccc(NC(=S)Nc2cc(OC)c(Cl)cc2OC)cc1,-2.5,65.0*,4.9,9.1,13.4,18.7,-1.8,-4.2
CN1CCN(C(=O)c2cc3sc4ccccc4c3s2)CC1,-3.9,95.4*,1.7,-12.2,12.9,70.4*,-0.9,-12.5
Cn1c(C(=O)N2CCN(c3ccccc3)CC2)cc2cc(Cl)ccc21,0.4,44.2*,5.6,-17.6,1.0,38.0,0.3,-4.3
C(=C/c1nccc2c1[nH]c1ccccc12)/c1ccc2c(c1)OCO2,/,56.3*,-8.3,/,0.3,43.0,1.4,3.6
CCCNC(=S)N1CCN(C(c2ccccc2)c2ccccc2)CC1,11.1,9.9,15.4,4.1,5.5,/,/,/
COc1cccc(CN2CCN(C(=O)c3ccc(-c4ccccc4)cc3)CC2)c1OC,-4.4,64.6*,-1.9,0.4,7.8,43.5,-0.1,9.5
COc1ccc(C2=NN(C(=O)CSc3ncccn3)C(c3ccc(OC)cc3)C2)cc1 (stereo unspecified),1.0,4.2,0.8,-9.3,19.8,/,/,/
CC(=O)N(C)c1ccc(NC(=S)Nc2ccc(C(C)C)cc2)cc1,-3.1,51.5*,1.1,11.5,19.7,14.7,0.8,5.7
COC(=O)c1ccccc1COc1cccn2c(N(C)C(=O)CCC3CCCC3)c(C)nc12,/,18.6,3.4,/,/,/,/,/
C=CCNc1ncnc2c1ncn2[C@H]1CN(Cc2ccc(F)cc2)C[C@@H](CO)O1,/,4.7,-6.3,/,/,/,/,/
O=C(COc1ccc(Cl)cc1)NCc1ccncc1,-1.8,7.6,2.4,-4.2,12.3,/,/,/
O=S1(=O)N[C@@H](Cc2ccccc2)COc2cccc(N3CCSCC3)c21,/,3.9,12.1,/,/,/,/,/
COc1ccc2cc(C(=O)N3CCN(c4ccccc4F)CC3)[nH]c2c1,0.2,65.5*,-5.3,-0.9,3.5,57.7*,1.5,6.6
O=C(CSc1ccc(Br)cc1)N1CCN(C(=O)c2ccco2)CC1,-2.1,82.5*,-7.4,-17.5,3.9,69.1*,0.3,2.1
O=C(c1ccc2ncsc2c1)N1CCN(c2nc3ccccc3s2)CC1,0.7,6.0,-7.9,13.9,7.6,/,/,/
CS(=O)(=O)N(CC(=O)Nc1cccc(Br)c1)Cc1ccccc1,-3.7,0.2,8.4,-2.5,0.4,/,/,/
CC(C)c1ccc(C(C)NCCS(=O)(=O)c2ccc(Br)cc2)cc1 (stereo unspecified),-3.2,77.7*,6.1,9.8,27.5,61.2*,0.4,4.5
CC(C)C[C@@H](CN1CCC[C@@H]1CN1C(=S)NC[C@@H]1Cc1ccc(O)cc1)N1C[C@H](Cc2ccc(O)cc2)N(CC2CCCCC2)C1=S,/,88.8*,1.1,/,/,41.8,-1.0,-11.2
C=CCC1(CC=C)CCCN1C(=O)C1CCC(=O)N(CCc2ccc(OC)cc2)C1 (stereo unspecified),-1.1,57.4*,2.9,-20.1,15.0,39.6,-0.1,7.3
Cc1nc(NC(=O)c2ccccc2)sc1-c1cc(C(=O)NCCO)nn1Cc1ccccc1,/,6.7,/,/,/,/,/,/
